Assay outcomes deposited in PubChem by several laboratories.
Only some compounds are listed: those with a hit (about 9.6% of all), similar ones and a draw of the others.
TNAP inh no acc – blocks human TNAP activity with no phosphate acceptor present. purified TNAP, CDP-star luminescence, 30 min. inhibition, % at 20 µM. P05186. 0.26% of 200,000 active;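 active means tissue-nonspecific alkaline phosphatase inhibition above about 50% at 20 µM in the single-dose screen, limit read from the data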
Target sequence (P05186 whole entry, looked up): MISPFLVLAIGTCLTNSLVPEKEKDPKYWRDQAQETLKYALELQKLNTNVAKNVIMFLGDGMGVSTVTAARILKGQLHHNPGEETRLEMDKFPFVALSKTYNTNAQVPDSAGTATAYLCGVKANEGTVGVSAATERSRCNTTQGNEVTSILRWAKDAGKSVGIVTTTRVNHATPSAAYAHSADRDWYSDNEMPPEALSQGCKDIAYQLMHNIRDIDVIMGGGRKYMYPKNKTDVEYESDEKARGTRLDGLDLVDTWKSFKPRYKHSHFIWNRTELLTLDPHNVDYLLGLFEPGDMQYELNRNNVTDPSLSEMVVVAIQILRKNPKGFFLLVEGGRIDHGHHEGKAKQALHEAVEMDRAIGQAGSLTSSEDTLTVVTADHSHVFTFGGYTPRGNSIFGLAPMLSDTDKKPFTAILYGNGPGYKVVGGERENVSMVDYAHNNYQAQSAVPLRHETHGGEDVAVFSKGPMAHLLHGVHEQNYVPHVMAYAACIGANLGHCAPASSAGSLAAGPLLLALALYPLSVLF
HCT116 PTEN-null – suppresses growth of cells with PTEN deletion; HCT116 PTEN-null viability, CellTiter-Glo, 60 h; hits give low values; viability, % at 10 µM; AID 827; 1.2% of 140,000 active;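 active means viability at or below a set limit, 4 SD under the median of all tested compounds, cut at about 3.7% in these data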;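 further: PTEN knockout HCT116 line with beta catenin targeted HCT116 as companion control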
bCat KO growth – beta-catenin-lacking colon tumor cell growth suppression; HCT116 beta-catenin knockout viability, CellTiter-Glo, 60 h; hits give low values; viability, % at 10 µM; 1.5% of 140,000 active; AID 818;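 active means viability at or under a set limit, the compound median less 4 SD, cut at about 6% in these data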
TNAP inh hiacc – TNAP (human) inhibition, high acceptor | purified TNAP, CDP-star luminescence, 1 M DEA | inhibition, % at 20 µM | 0.03% of 200,000 active;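 active means over 50% inhibition of tissue-nonspecific alkaline phosphatase at 20 µM in the single-dose screen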
L major viab – inhibitors of Leishmania major promastigote growth; Leishmania major promastigotes, resazurin fluorescence viability; inhibition, % at 10 µM; 9% of 200,000 active; AID 1063; in the data active means inhibition above about 50%;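 further: promastigotes grown with compound for 44 hours at 28 °C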
TNAP act hiacc – TNAP (human) activation, high acceptor. 200,000 tested, under 10 active. purified TNAP, CDP-star luminescence, 1 M DEA, 30 min; hits give high values; 0 = EDTA background, 1 = DMSO-only activity. activation factor at 20 µM. P05186;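 active means activation factor at least 2 at 20 µM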
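Dosing: 20 µM single point. System: human TNAP. Amount: TNAP 1/800 final. Incubation: 30 min, room temperature. Read-out: TNAP activation factor scaled between EDTA and DMSO control wells. Signal: luminescence from CDP-star hydrolysis. Medium: 1 M DEA, pH 9.8, Mg2+, Zn2+. Control set: EDTA negative control, DMSO positive control.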
Numbers stand for hits; - = inactive; . = no result given.

SMILES	TNAP inh no acc	HCT116 PTEN-null	bCat KO growth	TNAP inh hiacc	L major viab	TNAP act hiacc
O=C(c1cccc(C(F)(F)F)c1)C1CCCN(C(=O)CCCn2cncn2)C1 (stereo unspecified)	-	.	.	-	-	-
O/N=C/c1ccc(-c2cc(Cl)ccc2Cl)o1	-	-	-	-	67	-
CCNc1nc(NC(C)C)nc(N(n2cnnc2)S(=O)(=O)c2ccc(C)cc2)n1	-	-	-	-	58	-
CC(C)Nc1nnc(SCC(=O)Nc2ccc3c(c2)C(=O)c2ccccc2C3=O)s1	-	-	-	-	97	-
S=C(NC1CCCCC1)N1CCN(c2ccccn2)CC1	-	-	-	-	-	-
Clc1ccc(C(c2nnnn2C2CCCCC2)N(Cc2cccnc2)Cc2ccco2)cc1 (stereo unspecified)	-	-	-	-	100	-
COC(=O)c1ccc(=O)n(CC(=O)c2ccc(Cl)cc2)c1	-	.	.	-	-	-
COc1ccc(Cc2[nH]n3c(=O)c(Cl)c(C)nc3c2-c2ccccc2)cc1	-	.	.	-	-	-
COC(=O)c1c(NC(=O)c2ccccc2)sc2c1CC(C)(C)NC2(C)C	-	.	.	-	-	-
OCCNCc1cc(Br)ccc1OCc1ccccc1	-	-	-	-	-	-
COc1ccccc1NC(=O)N1CCCC(c2nc3c(nnn3Cc3ccc(C)cc3)c(=O)[nH]2)C1 (stereo unspecified)	-	-	-	-	52	-
COc1ccc(NC(=S)NC(C)Cc2cccs2)cc1 (stereo unspecified)	-	.	.	-	-	-
Cc1cc(C(=O)CN2C(=O)NC3(CCCc4ccccc43)C2=O)c(C)n1Cc1ccccc1 (stereo unspecified)	-	-	-	-	53	-
Cc1ccc(NCCC(=O)c2cccs2)cc1	-	.	.	-	71.9	-
CC(NC(=O)CCl)c1ccc(Cl)c(Cl)c1 (stereo unspecified)	-	3.8	2.9	-	63	-
Cc1nn(C)c(C(=O)NNC(=O)Nc2cccc(C(F)(F)F)c2)c1Cl	-	.	.	-	-	-
CC(C)(C)c1nnc(NC(=O)c2cccnc2)s1	-	.	.	-	-	-
CCc1cc2ccc(C)cc2nc1SCC(=O)Nc1c[nH]c(=O)[nH]c1=O	-	.	.	-	-	-
CCN1CCN(C(=O)c2ccc(Sc3ccccc3Cl)c([N+](=O)[O-])c2)CC1	-	-	-	-	89	-
Cc1ccc([N+](=O)[O-])c(OCCN2CCC(Cc3ccccc3)CC2)c1	-	.	.	-	94	-
Cc1ccc(-n2cc(CNCC3CC(=O)N(C4CC4)C3)c(-c3cccc(C)c3)n2)cc1 (stereo unspecified)	-	.	.	-	-	-
CCCCCC1(C(=O)OCC)CC(CSC(=N)N)OC1=O (stereo unspecified)	-	.	.	-	-	-
CC1CCN(C(=O)CCc2ccc(Oc3cc([N+](=O)[O-])cc([N+](=O)[O-])c3)cc2)CC1	-	-	-	-	99	-
O=C(NCc1cccnc1)c1sc2cc(Cl)ccc2c1Cl	-	-	-	-	81.5	-
Cn1c(=O)n(C)c2cc(NC(=O)c3cccc([N+](=O)[O-])c3)c(Br)cc21	-	.	.	-	60	-
SMILES	TNAP inh no acc	HCT116 PTEN-null	bCat KO growth	TNAP inh hiacc	L major viab	TNAP act hiacc
O=C(N/N=C/c1ccccn1)c1[nH]c2ccc([N+](=O)[O-])cc2c1-c1ccccc1	-	.	.	-	98	-
O=C(COc1ccccc1)N1CCc2ccccc21	-	-	-	-	-	-
COc1nc(SC)nc(Cl)c1Cc1ccc(OC(C)C)cc1	-	-	-	-	66	-
O=C(Nc1ccccc1N1CCOCC1)c1cccnc1Cl	-	.	.	-	-	-
CCOc1ccc(CN2CCN(Cc3cnc(-c4ccccc4)s3)CC2CCO)cc1 (stereo unspecified)	-	.	.	-	86	-
CCN(C(=O)CSc1nnc(NC2CCCCC2)s1)C1CCS(=O)(=O)C1 (stereo unspecified)	-	-	-	-	-	-
O=C(O/N=C1\CCCCC1c1ccc([N+](=O)[O-])cc1[N+](=O)[O-])c1c(F)cccc1F (stereo unspecified)	-	-	-	-	62	-
Cc1cc(NC(=O)C2CCCCC2)ccc1NC(=O)c1ccccc1Cl	-	-	-	-	-	-
O=C(OC1CCOC1=O)c1cc(-c2cccs2)nc2ccccc12 (stereo unspecified)	-	.	.	-	-	-
c1ccc2c(c1)CCN(C1=Nc3cccc4cccc1c34)C2	-	.	.	-	69.0	-
CCn1nnnc1SCC(=O)Nc1nc2ccc(OC)cc2s1	-	-	-	-	86	-
CCN1C(=O)/C(=C/c2ccc(N3CCCC3)cc2)NC1=S	-	-	-	-	-	-
O=S(=O)(/C=C/c1ccccc1)Nc1ccc(F)cc1	-	.	.	-	-	-
O=C(O)c1ccc(CNCc2ccc(Cl)cc2)cc1	-	-	-	-	-	-
CCOc1cc(C)c(C(C)C)cc1S(=O)(=O)n1cnc(C)c1	-	.	.	-	-	-
C=CC(=O)N1c2ccccc2Sc2ccc(NC(=O)OCC)cc21	.	-	-	.	-	.
O=C(O)CCn1nnc(-c2ccccc2)n1	-	.	.	-	-	-
COc1ccc(CCNC(=S)NCCc2c[nH]c3ccccc23)cc1	-	.	.	-	91	-
Cc1ccc(NC(=O)c2cccc(NC(=O)/C=C/c3ccco3)c2)cc1C	-	-	-	-	-	-
Clc1ccc2nncn2n1	-	.	.	-	-	-
CC(C)NC(=S)NCc1cccnc1	-	-	-	-	-	-
N=c1c2c(-c3ccccc3)c(-c3ccccc3)n(Cc3ccccc3)c2ncn1CCO	-	1.6	1.2	-	100	-
Cc1cc(C)c2ccc(N)nc2c1O	-	-	3.8	-	99	-
O=C(c1ccccn1)N(c1ccccc1)C1(C(=O)NC2CCCCC2)CCCCC1	-	.	.	-	-	-
CCOC(=O)C1CCN(Cc2cc(=O)n3c(-c4ccccc4)csc3n2)CC1	-	.	.	-	88	-
SMILES	TNAP inh no acc	HCT116 PTEN-null	bCat KO growth	TNAP inh hiacc	L major viab	TNAP act hiacc
COC(=O)[C@@]1(Cc2ccc(OC)cc2)[C@H]2c3cc(C(=O)N(C)C)n(C[C@H](O)CO)c3C[C@H]2CN1C(=O)c1ccccc1	-	-	-	-	-	-
COc1ccc(NCC(=O)Nc2ccccc2C#N)cc1Cl	-	-	-	-	87	-
Cc1cc(C)[n+](C)n1CC(O)Cn1c2ccccc2c2ccccc21 (stereo unspecified)	-	.	.	-	-	-
O=C(Nc1nnc(SCc2ccc(F)cc2)s1)C1CC(=O)N(Cc2ccccc2)C1 (stereo unspecified)	-	-	-	-	54	-
COC(=O)C1CC(O)CN1C(=O)Nc1ccccc1 (stereo unspecified)	-	.	.	-	-	-
COc1ccccc1C1=NN(C2=NN=C(N)Cc3ncnn32)C(O)(C(F)(F)F)C1 (stereo unspecified)	-	.	.	-	-	-
O=C(c1ccccc1)c1ccc(OCC(O)CN2CCOCC2)cc1 (stereo unspecified)	.	.	.	.	-	.
O=C(/C=C/c1ccc(-c2ccccc2[N+](=O)[O-])o1)c1ccco1	-	.	.	-	59	-
